30 molecules from ChEMBL document CHEMBL3616408, “Elaboration of a fragment library hit produces potent and selective aspartate semialdehyde dehydrogenase inhibitors” (Bioorg Med Chem, 2015) can be followed below.

SMILES strings stand for the structures. Active and inactive are the calls of the source. The rule behind the calls is not given here.

Broadly, the Ki is a measure of affinity in units of concentration, obtained from inhibition or displacement.

Test [1] is described as follows: Inhibition of Streptococcus pneumoniae ASADH using aspartate semialdehyde and NADP+. The method in brief:
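Recombinant enzyme, stored at -20 °C in 50 mM HEPES pH 7, 1 mM EDTA, 1 mM DTT. Reverse reaction run at room temperature in 120 mM CHES pH 8.6, 200 mM KCl, with 0.15 mM ASA, 1.5 mM NADP and 20 mM phosphate; 30 μg ml−1 enzyme starts it. NADPH formation read at 340 nm. Inhibitor serially diluted; Ki from Dixon plot of initial velocities, assuming competition with ASA.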

Test [2] in a line: (§1) Inhibition of Vibrio cholerae ASADH using aspartate semialdehyde and NADP+.
The nature of test [3]: Selectivity index, ratio of Ki for Vibrio cholerae ASADH to KI for Streptococcus pneumoniae ASADH. A digest of the protocol:
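Recombinant S. pneumoniae and V. cholerae ASADH, stored at -20 °C in 50 mM HEPES pH 7, 1 mM EDTA, 1 mM DTT. Reverse reaction run at r.t. in 120 mM CHES pH 8.6, 200 mM KCl, with 1.5 mM NADP, 20 mM phosphate, and ASA at 0.15 mM (sp) or 0.3 mM (vc). Enzyme was 30 μg ml−1. NADPH formation was read at 340 nm. Serially diluted inhibitor gave initial velocities, and Ki came from Dixon plots assuming competition with ASA. The index is vc Ki divided by sp Ki.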

In test [4] the test system is Vibrio cholerae. Put plainly: Inhibition of Vibrio cholerae ASADH up to 2 mM using aspartate semialdehyde and NADP+. A digest of the protocol: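 Recombinant V. cholerae enzyme assayed in reverse direction at r.t. in 120 mM CHES pH 8.6 with 200 mM KCl, 0.3 mM ASA, 1.5 mM NADP and 20 mM phosphate. Reaction started with 30 μg ml−1 enzyme, and NADPH formation followed at 340 nm. Inhibitor tested at concentrations up to 2 mM.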

Test [5] deals with Vibrio cholerae. Nature of the test: Inhibition of Vibrio cholerae ASADH up to 4 mM using aspartate semialdehyde and NADP+. A digest of the protocol:
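Recombinant V. cholerae enzyme assayed in reverse direction at r.t. in 120 mM CHES pH 8.6 with 200 mM KCl, 0.3 mM ASA, 1.5 mM NADP and 20 mM phosphate. Reaction started with 30 μg ml−1 enzyme, and NADPH formation followed at 340 nm. Inhibitor tested at concentrations up to 4 mM.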

In test [6] the test system is Vibrio cholerae. The test is described as §1.

Turning to `Cc1ccc(CN(CC(=O)O)Cc2ccc(C(=O)O)c(C(=O)O)c2)cc1`, the figures for the Ki in test [1] and in test [2] (read-out: Ki) were 63 µM and 608 µM, respectively. The Ratio Ki in test [3] amounted to 10.
Take `O=C([O-])CCNCc1ccc(C(=O)[O-])c(C(=O)[O-])c1.[Na+].[Na+].[Na+]`: the inhibition result in test [4] was “inactive”. In addition, the Ki was 2400 µM in test [1] and “Not Active” in test [2].
As for `O=C([O-])CCN(Cc1ccc(Br)cc1)Cc1ccc(C(=O)[O-])c(C(=O)[O-])c1.[Na+].[Na+].[Na+]`, the figures for the Ki in test [1] and in test [2] were 3600 µM and “Not Active”, respectively. In test [5], the inhibition result is “inactive”.
For the molecule `NC(=O)c1ccc(CN(CC(=O)O)Cc2ccc(C(=O)O)c(C(=O)O)c2)cc1`, the Ki turned out to be 229 µM in test [1] and 649 µM in test [2] (read-out: Ki). Moreover, in test [3], the Ratio Ki worked out at 10.
On to `C=CCN(CC(=O)O)Cc1ccc(C(=O)O)c(C(=O)O)c1`, for which the Ki came to 303 µM in test [1] and 663 µM in test [2] (read-out: Ki).
With `CN(CC(=O)O)Cc1cccc(C(=O)O)c1C(=O)O`, the inhibition constant (Ki) in test [1] was found to be 1800 µM. The inhibition result in test [6] was “inactive”.
Regarding `O=C(O)CN(Cc1cccc(Br)c1)Cc1ccc(C(=O)O)c(C(=O)O)c1`, the Ki in test [1] was determined as 442 µM; in test [2] (read-out: Ki) it was 665 µM. Besides, in test [3], the Ratio Ki stood at 10.
For `O=C(O)CN(Cc1ccccc1)Cc1ccc(C(=O)O)c(C(=O)O)c1`, the inhibitory constant (Ki) in test [1] was determined as 297 µM; in test [2] (read-out: Ki), 696 µM.
For the molecule `O=CCN(CC(=O)O)Cc1ccc(C(=O)O)c(C(=O)O)c1`, the values for the inhibition constant (Ki) in test [1] and in test [2] (read-out: Ki) were 276 µM and 655 µM, respectively.
Turning to `O=C(O)CN(Cc1ccc(OC(F)F)cc1)Cc1ccc(C(=O)O)c(C(=O)O)c1`, the Ki came out at 54 µM in test [1] and 698 µM in test [2] (read-out: Ki). The Ratio Ki in test [3] is 10.
The matching figures for `O=C(O)CN(Cc1ccc(C(=O)O)c(C(=O)O)c1)Cc1ccccc1C(F)(F)F`: 509 µM, 727 µM and 10.
The matching figures for `Cc1cccc(CN(CC(=O)O)Cc2ccc(C(=O)O)c(C(=O)O)c2)c1`: 430 µM, 690 µM and 10.
As to `O=C(O)CN(CCN1CCOCC1)Cc1ccc(C(=O)O)c(C(=O)O)c1`, the Ki was found to be 176 µM in test [1] and 692 µM in test [2] (read-out: Ki).
Consider `O=C([O-])CCN(Cc1ccc(C(F)(F)F)cc1)Cc1ccc(C(=O)[O-])c(C(=O)[O-])c1.[Na+].[Na+].[Na+]`, for which the Ki in test [1] was 3800 µM; in test [2], “Not Active”. Also, the inhibition result in test [5] is “inactive”.
For `O=C(O)CN(Cc1ccc(OC(F)(F)F)cc1)Cc1ccc(C(=O)O)c(C(=O)O)c1`, the Ki in test [1] was found to be 36 µM; in test [2] (read-out: Ki), 663 µM. In addition, the Ratio Ki in test [3] was determined as 10.
On to `O=C(O)CN(Cc1cccc(OC(F)(F)F)c1)Cc1ccc(C(=O)O)c(C(=O)O)c1`, for which the figures for the inhibitory constant (Ki) in test [1] and in test [2] (read-out: Ki) were 427 µM and 684 µM, respectively. Moreover, the Ratio Ki in test [3] is 10.
With `O=C(O)c1ccc(CN[C@@H](CO)C(=O)O)cc1C(=O)O`, the figures for the Ki in test [1] and in test [2] (read-out: Ki) were 324 µM and 654 µM, respectively.
The matching figures for `C[C@H](NCc1ccc(C(=O)O)c(C(=O)O)c1)C(=O)O`: 296 µM and 609 µM.
For `CN(CC(=O)O)Cc1ccc(C(=O)O)c(C(=O)O)c1`, in that order: 296 µM and 675 µM.
In the case of `O=C(O)CN(Cc1ccc(C(=O)O)c(C(=O)O)c1)Cc1ccccc1Br`, the Ki was determined as 529 µM in test [1] and 737 µM in test [2] (read-out: Ki). In test [3], the Ratio Ki worked out at 10.
The matching figures for `O=C(O)CN(Cc1ccc(C(=O)O)c(C(=O)O)c1)Cc1ccccc1OC(F)(F)F`: 540 µM, 708 µM and 10.
`O=C(O)CN(Cc1ccc(Br)cc1)Cc1ccc(C(=O)O)c(C(=O)O)c1`: the figures for the Ki in test [1] and in test [2] (read-out: Ki) were 57 µM and 629 µM, respectively. Moreover, the Ratio Ki in test [3] amounted to 10.
The matching figures for `O=C(O)CN(Cc1ccc(C(=O)O)cc1)Cc1ccc(C(=O)O)c(C(=O)O)c1`: 72 µM, 635 µM and 10.
The matching figures for `CC(C)(C)c1ccc(CN(CC(=O)O)Cc2ccc(C(=O)O)c(C(=O)O)c2)cc1`: 16 µM, 648 µM and 10.
For `O=C(O)CNCc1ccc(C(=O)O)c(C(=O)O)c1`, in that order: 246 µM, 528 µM and 2.
As to `O=C(O)CN(Cc1ccc(C(F)(F)F)cc1)Cc1ccc(C(=O)O)c(C(=O)O)c1`, the inhibition constant (Ki) in test [1] was 24 µM; in test [2] (read-out: Ki), 628 µM. In test [3], the Ratio Ki came to 10.
For `O=C(O)CN(Cc1cccc(C(F)(F)F)c1)Cc1ccc(C(=O)O)c(C(=O)O)c1`, in that order: 441 µM, 678 µM and 10.
The matching figures for `Cc1ccccc1CN(CC(=O)O)Cc1ccc(C(=O)O)c(C(=O)O)c1`: 524 µM, 721 µM and 10.
The matching figures for `O=C(O)CN(Cc1ccc(/C=C/Cc2ccccc2)cc1)Cc1ccc(C(=O)O)c(C(=O)O)c1`: 476 µM, 1100 µM and 10.
Consider `N#CCCN(CC(=O)O)Cc1ccc(C(=O)O)c(C(=O)O)c1`, for which the Ki in test [1] stood at 220 µM; in test [2] (read-out: Ki), 498 µM.
